One assay concerns the target Phosphodiesterase 4 (Homo sapiens, UniProt P27815+Q08499+Q07343+Q08493). Description: Inhibition in vitro of Phosphodiesterase 4 activity isolated from guinea pig lung. Type of assay: protein assay, Cavia porcellus. The note with it: target entry is the homologue from another species. The method, boiled down: (§1)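 PDEs came from guinea pig cardiac ventricle (types I, III) and lung (types IV, V). Tissue was homogenized at pH 6.5 with protease inhibitors and spun at 25000G, and the supernatant was run on DEAE-Sephacrose with a 50–1000 mM sodium acetate gradient. Assay: 40 mM Tris-HCl pH 8.0, 5 mM MgCl2, 4 mM 2-mercaptoethanol, 1.0 μM [3H]cAMP or [3H]cGMP, 20 min at 30 °C, substrate hydrolysis ≤20%. Triplicates at 3–4 inhibitor levels; IC50 read graphically.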

Assay [1] concerns the target T1, Phosphodiesterase 3 (Homo sapiens, UniProt Q14432+Q13370). The experiment in a line: Inhibition in vitro of Phosphodiesterase 3 isolated from guinea pig cardiac ventricle. It is filed as protein assay, Cavia porcellus. The note with it: target entry is the homologue from another species. The method, boiled down: as §1
For assay [2], the system named is Cavia porcellus. Description: Change in heart rate in guinea pigs after 0.3 mg/kg intravenous dose. It is filed as functional. The method, boiled down: (§2)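 Anesthetized guinea pigs in the histamine bronchospasm setup, with spontaneous breathing abolished by gallamine triethiodide (5 mg/kg iv). Heart rate was taken by cardiography triggered on the ECG R wave (standard limb lead II). Test agent was suspended in saline with Tween 80 and given iv 1 min before histamine. The value is the post-dose rate minus the basal rate (basal 230–330 beats/min).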

Assay [3] concerns Cavia porcellus. The experiment in a line: Reduced histamine-induced bronchoconstriction in anesthetized guinea pig at 3 mg/kg intravenous dose. Type of assay: functional. The method, boiled down: (§3)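 Anesthetized guinea pigs immobilized with gallamine triethiodide (5 mg/kg iv) and artificially ventilated. Histamine dihydrochloride (2 μg/kg) given iv via the lateral saphenous vein at 10 min intervals. Compound suspended in saline with Tween 80, given iv 1 min before histamine. Pulmonary inflation pressure recorded as the bronchospasm index; result expressed as percent inhibition of histamine-induced bronchoconstriction.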

In assay [4] the test system is Cavia porcellus. The experiment in a line: Reduced histamine-induced bronchoconstriction in anesthetized guinea pig at 1 mg/kg intravenous dose. It is filed as functional. The method, boiled down: as §3
Assay [5] relates to Cavia porcellus. Description: Change in heart rate in guinea pigs after 1 mg/kg intravenous dose. It is filed as functional. The method, boiled down:
as §2

In assay [6] the test system is Cavia porcellus. Description: Change in heart rate in guinea pigs after 3 mg/kg intravenous dose. It is filed as functional. The method, boiled down: as §2
The subject of assay [7] is Cavia porcellus. Description: Reduced histamine-induced bronchoconstriction in anesthetized guinea pig at 0.3 mg/kg intravenous dose. It is filed as functional.
Assay [8] concerns the target Phosphodiesterase 1 (Cavia porcellus). Description: Inhibition in vitro of Phosphodiesterase 1 isolated from guinea pig cardiac ventricle.
In assay [9] the test system is Cavia porcellus. The experiment in a line: Change in heart rate in guinea pigs after 0.1 mg/kg intravenous dose. It is filed as functional. The essentials:
as §2

Assay [10] deals with Cavia porcellus. The experiment in a line: Change in heart rate in guinea pigs after 0.03 mg/kg intravenous dose. Type of assay: functional. The essentials:
as §2

The test system of assay [11] is Cavia porcellus. The experiment in a line: Reduced histamine-induced bronchoconstriction in anesthetized guinea pig at 0.1 mg/kg intravenous dose. It is filed as functional.
In assay [12] the test system is Cavia porcellus. Description: Inhibition of histamine-induced bronchoconstriction in anesthetized guinea pig at 0.03 mg/kg intravenous dose.
Assay [13] has as its system Cavia porcellus. Description: Reduced histamine-induced bronchoconstriction in anesthetized guinea pig at 0.03 mg/kg intravenous dose. Type of assay: functional.
Assay [14] deals with Cavia porcellus. Description: (§4) Inhibition of antigen-induced bronchoconstriction in anesthetized guinea pig at 0.1 mg/kg intravenous dose. Type of assay: functional.
The nature of assay [15]: Inhibition of Phosphodiesterase 5 from guinea pig lung. Also on record: species or system Cavia porcellus. The essentials:
as §1

Assay [16] can be described thus: Inhibition of Phosphodiesterase 4 from guinea pig lung. Also on record: species or system Cavia porcellus. The method, boiled down: as §1
Assay [17] concerns the target T1, Phosphodiesterase 3. The experiment in a line: Inhibition of Phosphodiesterase 3 from guinea pig cardiac ventricle. Type of assay: protein assay, Cavia porcellus. The note with it: target entry is the homologue from another species. The essentials: as §1
Another assay concerns the target Phosphodiesterase 1 (Homo sapiens, UniProt P54750+Q01064+Q14123). The experiment in a line: Inhibition of Phosphodiesterase 1 from guinea pig cardiac ventricle. Particulars: target entry is the homologue from another species. It is filed as protein assay, Cavia porcellus. The essentials:
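PDE I pooled from DEAE-Sepharose fractions of guinea pig cardiac ventricle homogenate (pH 6.5 buffer with protease inhibitors, sodium acetate gradient). Assay buffer 40 mM Tris-HCl pH 8.0, 5 mM MgCl2, 4 mM 2-mercaptoethanol. Substrate [3H]cAMP or [3H]cGMP at 1.0 μM, hydrolysis kept ≤20%. Run 20 min at 30 °C, inhibitors in DMSO. Triplicates at 3–4 concentrations, IC50 read graphically from means.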

For assay [18], the system named is Cavia porcellus. Description: Inhibition of histamine-induced bronchoconstriction in anesthetized guinea pig at 0.1 mg/kg intravenous dose.
The subject of assay [19] is Cavia porcellus. The experiment in a line: Change in guinea pig heart rate after intravenous administration of 0.1 mg/kg. Type of assay: functional. The essentials: as §2
The subject of assay [20] is Cavia porcellus. The description is as §4. Type of assay: functional. This is another data set of the same source.
For assay [21], the system named is Cavia porcellus. Description: Inhibition of antigen-induced bronchoconstriction in anesthetized guinea pig at 3 mg/kg intravenous dose. It is filed as functional.
In assay [22] the test system is Cavia porcellus. Description: Inhibition of histamine-induced bronchoconstriction in anesthetized guinea pig at 3 mg/kg intravenous dose.

“And” between values parts separate entries of the source, which are not always exact repeats. Equal values may be shown once. A value given as a limit tells only on which side of the number the result lay.

`COc1ccc(-c2c(CO)c(CO)cc3cc(OC)c(OC)cc23)cc1OC`: the IC50 against Phosphodiesterase 4 was 0.2 µM; against Phosphodiesterase 3 [1] it was 1 µM.
As for `CCOc1cc2cc(CO)c(CO)c(-c3ccn(CCOC)c(=O)c3)c2cc1OC`, the results for the Heart rate in the assay on Cavia porcellus [2], in the assay with Cavia porcellus [5] and with Cavia porcellus [6] were 4 beats min-1, 7 beats min-1 and 6 beats min-1, respectively. In addition, the results for the Reduction in the assay on Cavia porcellus [3], with Cavia porcellus [4] and in the assay with Cavia porcellus [7] were 98%, 76% and 30%, respectively. The IC50 worked out at 0.45 µM at Phosphodiesterase 4 and 7 µM at Phosphodiesterase 3 [1].
Consider `COc1ccc2c(-c3cc(OC)c(OC)c(OC)c3)c(CO)c(CO)cc2c1`, for which the IC50 in assay [8] stood at 30 µM; on Phosphodiesterase 4, 40 µM; against Phosphodiesterase 3 [1] it was 20 µM.
Take `COc1cc2cc(CO)c(CO)c(-c3cc(OC)c(OC)c(OC)c3)c2cc1OC`: the IC50 in assay [8] was 60 µM; against Phosphodiesterase 4 it was 0.3 µM; against Phosphodiesterase 3 [1], 0.9 µM. Further, the Reduction in the assay on Cavia porcellus [3] is on record as 89%. The Delta beats/min in the assay on Cavia porcellus [6] is given as 79.
For the compound `COc1cc2cc(CO)c(CO)c(-c3cc(OC)c(OC)c(S(C)(=O)=O)c3)c2cc1OC`, the Heart rate was -7 beats min-1 with Cavia porcellus [2], 1 beats min-1 with Cavia porcellus [9] and 3 beats min-1 in the assay on Cavia porcellus [10]. The concentration for half-maximal inhibition (IC50) in [8] was 100 µM; against Phosphodiesterase 4, 0.05 µM; against Phosphodiesterase 3 [1], 0.09 µM. Also, the Reduction with Cavia porcellus [11] came out at 57%; with Cavia porcellus [13] it was 34%; in the assay on Cavia porcellus [7], 71%. In addition, in the assay with Cavia porcellus [12], the ED50 worked out at 0.093 mg/kg.
For `COc1cc2cc(CO)c(CO)c(-c3ccn(C)c(=O)c3)c2cc1OC`, the IC50 on Phosphodiesterase 4 is 0.6 µM; against Phosphodiesterase 3 [1] it was 20 µM.
At Phosphodiesterase 4, `COc1cc2cc3c(c(-c4cc(OC)c(OC)c(OC)c4)c2cc1OC)C(=O)OC3` gave an IC50 of 0.5 µM.
As for `COc1cc2cc(CO)c(CO)cc2cc1OC`, the IC50 was over 100 µM in [8], 20 µM against Phosphodiesterase 4 and over 100 µM against Phosphodiesterase 3 [1].
In the case of `COc1cc2cc(CO)c(CO)c(Cc3cc(OC)c(OC)c(OC)c3)c2cc1OC`, the IC50 is 40 µM in assay [8], 5 µM against Phosphodiesterase 4 and 8 µM against Phosphodiesterase 3 [1].
Turning to `COCCn1ccc(-c2c(CO)c(CO)cc3cc(OC)c(OC)cc23)cc1=O`, the Heart rate came out at 3 beats min-1 in the assay on Cavia porcellus [2] and 1 beats min-1 in the assay with Cavia porcellus [9]. Moreover, the Reduction with Cavia porcellus [3] was determined as 70%; with Cavia porcellus [11] it was 34%. The compound further gave a median effective dose (ED50) in the assay on Cavia porcellus [14] of 0.16 mg/kg. In addition, the IC50 came out at 0.5 µM against Phosphodiesterase 4 and 14 µM on Phosphodiesterase 3 [1].
Regarding `COc1ccc(C2CNC(=O)C2)cc1OC1CCCC1` (centres undefined) [ROLIPRAM], the IC50 was over 100 µM in assay [15], 1.9 µM in assay [16], over 100 µM at Phosphodiesterase 3 [17] and over 100 µM against Phosphodiesterase 1. For the same compound, the results for the Heart rate in the assay with Cavia porcellus [9] and with Cavia porcellus [5] were 9 beats min-1 and 3 beats min-1, respectively. In addition, the values for the ED50 in the assay with Cavia porcellus [14] and in the assay with Cavia porcellus [18] were 19 mg/kg and 0.01 mg/kg, respectively. For the same compound, the Reduction came to 72% in the assay on Cavia porcellus [4] and 79% with Cavia porcellus [11].
Regarding `CCOc1cc2cc(CO)c(CO)c(-c3ccn(CCOC)c(=O)c3)c2cc1OCC`, the Heart rate with Cavia porcellus [2], in the assay with Cavia porcellus [19] and in the assay on Cavia porcellus [6] was 5 beats min-1 in each case. The ED50 in the assay on Cavia porcellus [14] amounted to 0.08 mg/kg; in the assay with Cavia porcellus [20], 2.3 mg/kg. The IC50 on Phosphodiesterase 4 amounted to 0.057 µM; on Phosphodiesterase 3 [1], 57 µM. Besides, the Reduction with Cavia porcellus [11] was 60%; with Cavia porcellus [7] it was 92%.
Consider `CCOc1cc2cc(CO)c(CO)c(-c3cc(N)c(OC)c(OC)c3)c2cc1OCC.Cl`, for which the IC50 turned out to be 50 µM in assay [8], 0.05 µM against Phosphodiesterase 4 and 20 µM on Phosphodiesterase 3 [1]. Further, the ED50 in the assay on Cavia porcellus [21] is over 10 mg/kg; in the assay with Cavia porcellus [22], 0.39 mg/kg. Further, the Reduction is 69% in the assay on Cavia porcellus [4]; 45% and 90% with Cavia porcellus [7] (0.3 mg/kg). In the assay with Cavia porcellus [5], this compound came in with a Heart rate of 1 beats min-1.
`COc1cc2cc(CO)c(CO)c(C3=CC=NC(=O)C3)c2cc1OC`: the 50% inhibitory concentration (IC50) in assay [8] was over 100 µM; against Phosphodiesterase 4, 0.2 µM; at Phosphodiesterase 3 [1], 20 µM.
In the case of `COc1cc2cc(CO)c(CO)c(-c3cc(OC)c(OC)c(C(=O)N(C)C)c3)c2cc1OC`, the Heart rate in the assay on Cavia porcellus [2] worked out at 50 beats min-1; in the assay with Cavia porcellus [9] it was 28 beats min-1; in the assay with Cavia porcellus [10], 1 beats min-1. For the same compound, the IC50 in [8] is over 100 µM; against Phosphodiesterase 4, 0.005 µM; against Phosphodiesterase 3 [1] it was 0.06 µM. Further, the results for the Reduction with Cavia porcellus [11], with Cavia porcellus [13] and in the assay on Cavia porcellus [7] were 83%, 59% and 69%, respectively. Moreover, in the assay on Cavia porcellus [12], the ED50 was found to be 0.03 mg/kg.
For `CCCCn1ccc(-c2c(CO)c(CO)cc3cc(OCC)c(OCC)cc23)cc1=O`, the Heart rate in the assay with Cavia porcellus [2] is recorded as -5 beats min-1. Further, the IC50 at Phosphodiesterase 4 worked out at 0.03 µM; at Phosphodiesterase 3 [1], 50 µM. This compound had a Reduction with Cavia porcellus [7] of 47%.
Turning to `COc1cc2cc(CO)c(CO)c(-c3cc(NC(C)=O)c(OC)c(OC)c3)c2cc1OC`, the IC50 in assay [8] came to 100 µM; on Phosphodiesterase 4, 0.07 µM; at Phosphodiesterase 3 [1] it was 2 µM.
The like results for `COc1cc(-c2c(CO)c(CO)cc3cc4c(cc23)OCO4)cc(OC)c1OC` were, in that order, over 100 µM, over 30 µM and over 100 µM.

Usually IC50 stands for the concentration that inhibits the measured activity by half. Read a low IC50 as greater potency in that assay. For orientation: ED50 means the dose at which the effect has come halfway, by size or by number of responders. Read a high ED50 as weaker potency.

The values above are taken from ChEMBL document CHEMBL1129366, “Novel selective PDE IV inhibitors as antiasthmatic agents. Synthesis and biological activities of a series of 1-aryl-2,3-bis(hydroxymethyl)naphthalene lignans” (J Med Chem, 1996).
